# Hsp70 activator = Hsp70 transcriptional activators, primary screen, cell-based, HeLa, Hsp70 promoter luciferase, luminescence, 10 µM; activation, % at 10 µM; AID 1203, 2008; 200,000 tested, 0.04% active; HeLa Hsp70 promoter luciferase reporter; scaled: vehicle 0, proteasome-inhibitor control 100%;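 active = activation above the mean across all tested compounds plus 3 SD, cutoff set per campaign, cut at about 5.5% in these data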
# p97 inhibitor = inhibitors of human p97 ATPase, primary screen, biochemical. 220,000 tested, 0.42% active. Transitional endoplasmic reticulum ATPase (Homo sapiens), P55072. inhibition, % at 8 µM. recombinant p97 ATPase, Kinase-Glo ATP luminescence, 3 h; in the data active = inhibition above about 15%
# PP5 inh = PP5 phosphatase inhibitors, primary screen, biochemical, fluorescence; purified PP5c, OMFP substrate fluorescence; inhibition, % at 6.7 µM; Serine/threonine-protein phosphatase 5 (Homo sapiens), P53041; 320,000 tested, 0.18% active; AID 1987, 2009;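 active = inhibition above the campaign's mean inhibition across all tested compounds plus 3 SD, cut at about 9.5% in these data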
# PP1 inh = PP1-alpha phosphatase inhibitors, primary screen, counter-screen for PP5 inhibitor project, biochemical, fluorescence, OMFP substrate, single point. purified PP1alpha. inhibition, % at 6.7 µM. 320,000 tested, 0.9% active. Serine/threonine-protein phosphatase PP1-alpha catalytic subunit (Homo sapiens), P62136;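 active = inhibition above the mean inhibition of all tested compounds plus 3 SD, computed separately for each screening campaign, cut at about 15% in these data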
# RBBP9 inhibitor = human RBBP9 inhibitors, primary screen, biochemical, fluorescence polarization, FP-Rh probe, HTS; recombinant RBBP9; Serine hydrolase RBBP9 (Homo sapiens), O75884; inhibition, % at 7.94 µM; 220,000 tested, 0.2% active;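 active = inhibition above the campaign mean of all tested compounds plus 3 SD, cut at about 14% in these data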
#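 Material: RBBP9 protein. Amount: RBBP9 at 2.5 µM in dispensed solution, before mixing. Schedule: 30 min then 45 min, 25 °C. Medium: Tris buffer pH 8.0, NaCl, Pluronic. Measured by: fluorescence polarization. Measure: percent inhibition from mP, scaled between DMSO and no-protein wells. Replication: one well per compound.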
# PKD1 kinase inh = inhibitors of human PKD1 kinase, biochemical, fluorescence polarization | PKD1 kinase fluorescence polarization assay | inhibition, % (concentration not given with the values) | 200,000 tested, 0.056% active | AID 797, 2007; in the data active = inhibition above about 50%
# Target sequence (Q15139 whole entry, looked up): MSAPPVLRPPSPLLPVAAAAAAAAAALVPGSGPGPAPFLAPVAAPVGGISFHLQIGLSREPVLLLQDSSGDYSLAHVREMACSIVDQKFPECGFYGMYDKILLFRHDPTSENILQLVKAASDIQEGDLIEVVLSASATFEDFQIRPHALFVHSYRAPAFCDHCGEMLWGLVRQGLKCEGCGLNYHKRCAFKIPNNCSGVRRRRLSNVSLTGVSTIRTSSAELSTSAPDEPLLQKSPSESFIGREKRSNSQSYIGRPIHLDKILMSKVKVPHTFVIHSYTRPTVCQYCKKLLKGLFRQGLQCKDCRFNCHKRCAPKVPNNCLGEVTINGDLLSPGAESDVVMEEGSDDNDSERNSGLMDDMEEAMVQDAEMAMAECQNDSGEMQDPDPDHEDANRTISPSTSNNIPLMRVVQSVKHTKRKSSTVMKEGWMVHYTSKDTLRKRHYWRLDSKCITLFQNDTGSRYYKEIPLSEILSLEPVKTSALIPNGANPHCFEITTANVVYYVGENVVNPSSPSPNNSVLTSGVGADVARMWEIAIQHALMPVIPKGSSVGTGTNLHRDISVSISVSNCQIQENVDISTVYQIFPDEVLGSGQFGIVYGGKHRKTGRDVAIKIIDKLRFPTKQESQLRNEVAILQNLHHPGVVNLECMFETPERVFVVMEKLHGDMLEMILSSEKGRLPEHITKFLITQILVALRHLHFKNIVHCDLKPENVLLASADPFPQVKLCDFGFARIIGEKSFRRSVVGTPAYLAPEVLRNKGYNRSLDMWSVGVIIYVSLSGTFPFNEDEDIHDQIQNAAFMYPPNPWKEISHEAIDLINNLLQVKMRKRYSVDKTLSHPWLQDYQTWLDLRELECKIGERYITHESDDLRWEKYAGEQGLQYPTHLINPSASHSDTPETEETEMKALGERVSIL
# PP1 inh confirm = PP1 phosphatase inhibitors, confirmation, biochemical, fluorescence, OMFP substrate, triplicate; shares compounds with PP1 inh; inhibition, % at 6.7 µM; AID 2358, 2010; purified PP1alpha; 1,900 tested, 52% active;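 active = mean PP1 inhibition above a set limit taken from the earlier primary screen, cut at about 15% in these data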
# PP5 inh counter = PP5 phosphatase inhibition by PP1 hits, confirmation, counter-screen for PP1 inhibitor project, biochemical, fluorescence, triplicate. shares compounds with PP1 inh. purified PP5c, OMFP fluorescence. inhibition, % at 6.7 µM. 1,900 tested, 4% active. AID 2360, 2010;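 active = mean PP5 inhibition over triplicate wells above about 9.5% taken from the earlier PP1 screen, limit read from the data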
# Numbers stand for hits; – = inactive; · = no result given. An excerpt weighted towards active compounds, which were near 1.5% of everything screened.
SMILES,Hsp70 activator,p97 inhibitor,PP5 inh,PP1 inh,RBBP9 inhibitor,PKD1 kinase inh,PP1 inh confirm,PP5 inh counter
Cc1ccc(C)n1-c1ccc(-n2cnnn2)cc1,–,–,–,25,–,–,15,–
Oc1cccc2ccc(/C=C/c3ccccc3Cl)nc12,·,·,–,19,·,·,–,–
COc1ccccc1NC(=O)Nc1nc(CC(=O)Nc2ccc(F)cc2)cs1,·,·,–,–,·,·,·,·
CN1C(=O)/C(=C/c2cn(CC(=O)NCc3ccco3)c3ccccc23)NC1=S,–,–,–,–,–,–,·,·
CC(=O)Oc1ccc(/C=N/NC(=O)CCSc2ccccc2)cc1,–,–,–,–,–,–,·,·
COc1ccc(CN2C(=O)Cc3c2nc(N)c2c(N)nc(N4CCCCC4)c(C#N)c32)cc1,–,–,–,26,–,–,34,52
Cc1cc(C)n(Cc2ccc(C(=O)N/N=C/c3ccc(-c4ccc([N+](=O)[O-])cc4)o3)o2)n1,·,·,–,33,·,·,28,–
CCn1c(N)c(C(=O)NCc2cccnc2)sc1=S,–,–,–,–,–,–,·,·
O=C(COC(=O)/C=C/c1ccc(Br)o1)NCCCN1CCCC1=O,–,–,–,–,–,–,·,·
Cc1ccc(NC(=O)c2cccc3c2C(=O)N(C2CCCCC2)C3)c(Cl)c1,·,·,–,–,·,·,·,·
CCc1nc2ccc(C(=O)NCc3ccccc3)cc2nc1CC,–,–,–,–,–,–,·,·
NC(=S)Cc1ccc(Cl)cc1Cl,·,–,–,–,–,·,·,·
C/C(=N\NC(=O)COc1ccc(C)cc1C(C)C)c1ccc(-n2ccnc2)cc1,–,–,–,18,–,–,17,–
Cc1ccc(-n2nc(C)c3c(C)c(CCC(=O)NCC4CCCO4)c(=O)n(C)c32)cc1 (stereo unspecified),·,·,–,–,·,·,·,·
CCN(c1cccc(C)c1)S(=O)(=O)c1cc2c3c(c1)CCN3C(=O)CC2,·,·,–,–,·,·,·,·
O=c1c2ccccc2nc(SCc2ccc([N+](=O)[O-])cc2)n1-c1ccccc1,–,–,–,–,–,–,·,·
O=C(NC1CC1)C1CC(=O)N(c2ccc(F)cc2)C1 (stereo unspecified),·,·,–,–,·,·,·,·
OC(CN1CCOCC1)CN1CCOCC1,–,–,–,–,–,–,·,·
CC1(c2ccccc2)NC(=O)N(CC(=O)Nc2ccc3c(c2)OCO3)C1=O (stereo unspecified),–,–,–,–,–,–,·,·
CCCCCCc1cc2cc(-c3nnc(-c4ccccc4OC)o3)c(=O)oc2cc1O,–,–,–,20,–,–,–,–
COc1ccccc1/C=C/c1ccc2cccc(O)c2n1,·,·,–,23,·,·,–,–
CCOC(=O)c1cc(-c2ccco2)nn1-c1ccc(C)cc1,–,–,–,–,–,–,·,·
COc1cc(C(=S)N2CCOCC2)ccc1OC(=O)c1cc(OC)c(OC)c(OC)c1,·,·,–,–,·,·,·,·
Cc1noc(NS(=O)(=O)c2ccc(NC(=O)Nc3ccc(Cl)c(Cl)c3)cc2)c1C,–,–,–,17.7,–,–,–,–
CCOc1cccc(/C=C/c2ccc3cccc(O)c3n2)c1OC,·,·,–,21,·,·,15,–
SMILES,Hsp70 activator,p97 inhibitor,PP5 inh,PP1 inh,RBBP9 inhibitor,PKD1 kinase inh,PP1 inh confirm,PP5 inh counter
Cc1ccc(NC(=O)COC(=O)c2ccc3c(c2)NC(=O)C2CCCN32)cc1 (stereo unspecified),–,–,–,19,–,–,–,–
O=C(Nc1ccccc1)Nc1ccccc1Br,–,–,–,–,–,–,·,·
Cc1ccc(C#CC(C)(O)C(C)(C)C)cn1 (stereo unspecified),·,–,–,–,–,·,·,·
O=C(NCCc1ccccc1)C1CCCN1C(=O)Nc1ccc(Cl)cc1 (stereo unspecified),·,·,–,–,·,·,·,·
C=CCNC(=O)c1ccc(Cn2c(=S)[nH]c3cc4c(cc3c2=O)OCO4)cc1,–,–,–,25,–,–,–,–
N#Cc1c(-c2ccccc2)c(-c2ccccc2)nn(CC(=O)NNC(=O)Nc2ccc(Cl)c(Cl)c2)c1=O,–,–,–,23,–,–,–,–
CCOC(=O)c1sc(NC(=O)CSc2n[nH]c(-c3ccncc3)n2)c(C#N)c1C,–,–,–,–,–,–,·,·
Cc1ccc(-c2cc(-c3ccco3)c3c(N)c(C(=O)NN)oc3n2)cc1,·,–,–,18.0,–,·,–,–
CCN(CC)CCNC(=O)c1ccc(CS(=O)(=O)c2ccccc2C)o1,·,·,–,–,·,·,·,·
COCC1COS(=O)(=O)NC1(C)C (stereo unspecified),·,·,–,–,·,·,·,·
CCCOc1ccc(C2C(C(=O)c3cc4ccccc4o3)=C(O)C(=O)N2c2cc(C)on2)cc1OC (stereo unspecified),·,·,–,33.3,·,·,36.8,–
COc1ccc2c3c(cccc13)C(=O)N(O)C2=O,–,–,–,26,–,–,42,–
CC1CCCCN1CCNC(=O)c1ccc2c(=O)n(Cc3ccc(Cl)cc3)c(=S)[nH]c2c1 (stereo unspecified),·,·,–,–,·,·,·,·
CCOC(=O)c1cc(-c2ccc(N3CCOCC3)cc2)nn1-c1ccccc1,–,–,–,–,–,–,·,·
CCN(CC)CCCNC(=O)/C=C/C(=O)O,·,–,–,–,–,·,·,·
CC(=O)NC1C(=O)N(CCN2CCOCC2)c2ccc(Br)cc21 (stereo unspecified),·,·,–,38,·,·,38,–
O=C(O)c1cc(-c2ccc(N3CCOCC3)cc2)nn1-c1ccc(F)cc1,–,–,–,42,–,–,31,–
O=C(O)C(c1ccccc1)N1C(=O)/C(=C\c2ccc(-c3ccccc3Cl)o2)SC1=S (stereo unspecified),·,·,–,27,·,·,36,–
COCC(=O)Nc1ccccc1C(=O)NC(C)C,–,–,–,–,–,–,·,·
CC1=NN(c2nc(-c3ccccc3)cs2)C(=O)C1,–,–,–,20,–,–,–,10
CCN(CC)S(=O)(=O)c1ccc(C(=O)Nc2nnc(NC(=S)Nc3ccccc3)s2)cc1,·,–,–,42.7,–,·,28.9,–
O=C(OCC1OC(n2ncc(=O)[nH]c2=O)C(OC(=O)c2ccccc2)C1OC(=O)c1ccccc1)c1ccccc1 (stereo unspecified),·,·,–,24,·,·,22,–
CCOc1ccc(C2C(C(=O)O)CCC(=O)N2C2CCCCC2)cc1 (stereo unspecified),–,–,–,–,–,–,·,·
